For series [1], the system named is CWR22R. The series can be described thus: Antitumor activity against human CWR22Rv1 cells xenografted in SCID mouse assessed as reduction in Bcl2 protein expression at 20 mg/kg, ip dosed once daily for 5 days per week for 28 days by SDS-PAGE and Western blotting method. The format is functional, organism-based. Set-up: dose 20 mg/kg. Put shortly:
(§1)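 CWR22Rv1 cells (1 × 10⁶) implanted subcutaneously in male SCID mice, castrated; at ~100 mm³ tumors, randomized (n = 6/group) to vehicle (40% β-cyclodextrin in ddH₂O) or drug ip in same vehicle once daily, 5 days/week for 28 days. Tumor lysates made in RIPA buffer, 50 μg protein from pooled samples (n = 6) on 10% SDS–PAGE, immunoblotted; GAPDH as loading control.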

The test system of series [2] is CWR22R. The series can be described thus: Antitumor activity against human CWR22Rv1 cells xenografted in SCID mouse assessed as increase in Bad protein expression at 20 mg/kg, ip dosed once daily for 5 days per week for 28 days by SDS-PAGE and Western blotting method. The format is functional, organism-based. Set-up: dose 20 mg/kg. In a few lines:
as §1

The test system of another series is LNCaP. As to the kind of experiment: Reduction in cell viability in human LNCAP cells in presence of Mnk1 siRNA at 2.5 uM and 5 uM after 72 hrs by MTT assay. In kind it is functional, cell-based. Put shortly:
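LNCaP cells in RPMI 1640 with 10% FBS were transfected with 100 nM Mnk1 siRNA (Lipofectamine 2000) for 18 h, with scrambled siRNA as control. After two PBS washes they were returned to growth medium, dosed 24 h later, and harvested after 72 h. Viability was read by MTT and normalized to control cells, as mean ± SEM of three independent experiments.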
For orientation: Formazan colour is commonly taken as a measure of viable cells.

The nature of series [3]: Antitumor activity against human CWR22Rv1 cells xenografted in SCID mouse assessed as tumor growth at 20 mg/kg, ip dosed once daily for 5 days per week for 28 days. The format is functional, CWR22R. To be noted: route intraperitoneal. Put shortly: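 Castrated male SCID mice carrying subcutaneous CWR22Rv1 tumors (1 × 10⁶ cells implanted; ~100 mm³ at randomization, n = 6/group) given ip drug in 40% β-cyclodextrin/ddH₂O once daily, 5 days/week for 28 days; vehicle controls. Tumor volume followed; %T/C = median treated volume/median control volume at day 28 × 100. Body weight tracked as toxicity marker.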

The test system of a further series is Mus musculus. The series can be described thus: Toxicity in human CWR22Rv1 cells xenografted SCID mouse assessed as effect on body weight at 20 mg/kg, ip dosed once daily for 5 days per week for 28 days. The note with it: in vivo. In kind it is organism-based. Set-up: dose 20 mg/kg, route intraperitoneal. Put shortly: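 Castrated male SCID mice carried subcutaneous CWR22Rv1 tumors (1 × 10⁶ cells implanted) and were randomized at ~100 mm³, n = 6/group. Dosing was ip 20 mg/kg once daily, 5 days/week for 28 days, in 40% β-cyclodextrin in ddH₂O, against vehicle. Body weight was monitored throughout as a surrogate toxicity marker.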
(In xenograft studies the graft and the host belong to different species.)

Series [4] deals with CWR22R. The series can be described thus: Antitumor activity against human CWR22Rv1 cells xenografted in SCID mouse assessed as reduction in fAR protein expression at 20 mg/kg, ip dosed once daily for 5 days per week for 28 days by SDS-PAGE and Western blotting method. In kind it is functional, organism-based. Set-up: dose 20 mg/kg. In a few lines: as §1
For series [5], the system named is CWR22R. The series can be described thus: Antitumor activity against human CWR22Rv1 cells xenografted in SCID mouse assessed as reduction in AR-V7 protein expression at 20 mg/kg, ip dosed once daily for 5 days per week for 28 days by SDS-PAGE and Western blotting method. The format is functional, organism-based. Set-up: dose 20 mg/kg. Put shortly: as §1
Series [6] has as its system CWR22R. The series can be described thus: Antitumor activity against human CWR22Rv1 cells xenografted in SCID mouse assessed as reduction in Mnk1/2 protein expression at 20 mg/kg, ip dosed once daily for 5 days per week for 28 days by SDS-PAGE and Western blotting method. In kind it is functional, organism-based. The arrangement: dose 20 mg/kg. In a few lines: as §1

Series [7] relates to CWR22R. The series can be described thus: Antitumor activity against human CWR22Rv1 cells xenografted in SCID mouse assessed as reduction in peIF4E protein expression at 20 mg/kg, ip dosed once daily for 5 days per week for 28 days by SDS-PAGE and Western blotting method. The format is functional, organism-based. Set-up: dose 20 mg/kg. Put shortly: as §1
For series [8], the system named is CWR22R. As to the kind of experiment: Antitumor activity against human CWR22Rv1 cells xenografted in SCID mouse assessed as reduction in cyclin D1 protein expression at 20 mg/kg, ip dosed once daily for 5 days per week for 28 days by SDS-PAGE and Western blotting method. The format is functional, organism-based. The arrangement: dose 20 mg/kg. Put shortly: as §1

Results on one compound are retold here after ChEMBL document CHEMBL3414559, “Novel C-4 heteroaryl 13-cis-retinamide Mnk/AR degrading agents inhibit cell proliferation and migration and induce apoptosis in human breast and prostate cancer cells and suppress growth of MDA-MB-231 human breast and CWR22Rv1 human prostate tumor xenografts in mice” (J Med Chem, 2015).

Active and inactive are the calls of the source. The rule behind the calls is not given here.

For the compound `CC1=C(/C=C/C(C)=C/C=C/C(C)=C\C(=O)Nc2cccc(F)c2)C(C)(C)CCC1n1ccnc1` (stereo not given), the outcome in the series on CWR22R [1], in the series on CWR22R [2], with LNCaP, with CWR22R [4], in the series with CWR22R [5] and in the series with CWR22R [6] was Active. The result with CWR22R [7] and with CWR22R [8] was Active. Moreover, the T/C in [3] came out at 38.8%. Moreover, in the series on Mus musculus, the Activity entry was “Non-toxic”.

As a reminder, the T/C is the result in the treated group divided by that in the control group, in per cent.
